Experimental data as given in ChEMBL document CHEMBL1144696, “Overcoming drug resistance to heme-targeted antimalarials by systematic side chain variation of 7-chloro-4-aminoquinolines” (J Med Chem, 2008).

Tests used:
Plasmodium falciparum [1] = test: Antiplasmodial activity against chloroquine-resistant Plasmodium falciparum Dd2 after 72 hrs by SYBR green 1 assay; format: functional, organism-based; settings: Dd2, 72 h
How it was run: (§1)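 P. falciparum growth inhibition measured by SYBR Green I intercalation. Each strain was tested separately. IC50 calculated from triplicate experiments. Values are averages of two separate determinations, each run in triplicate.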

Plasmodium falciparum [2] = test: Selectivity for chloroquine-resistant Plasmodium falciparum Dd2 over chloroquine-sensitive Plasmodium falciparum HB3 as IC50 ratio by SYBR green assay; format: functional
How it was run: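 Selectivity index is IC50 for Dd2 divided by IC50 for HB3. Both IC50s come from the SYBR Green I assay, averaging two determinations each run in triplicate.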

Plasmodium falciparum [3] = test: Antiplasmodial activity against chloroquine-sensitive Plasmodium falciparum HB3 after 72 hrs by SYBR green 1 assay; format: functional, organism-based; settings: HB3, 72 h; how it was run: as §1
Plasmodium falciparum [4] = test: Selectivity index for chloroquine-resistant Plasmodium falciparum FCB to chloroquine-sensitive Plasmodium falciparum GCO3 by SYBR green IC50 ratio; format: functional
Plasmodium falciparum [5] = test: Antiplasmodial activity against chloroquine-resistant Plasmodium falciparum FCB after 72 hrs by SYBR green 1 assay; format: functional, organism-based; how it was run: as §1
Plasmodium falciparum [6] = test: Antiplasmodial activity against chloroquine-sensitive Plasmodium falciparum GCO3 after 72 hrs by SYBR green 1 assay; format: functional, organism-based; settings: GCO3, 72 h; how it was run: as §1

Row | SMILES | IC50 (Plasmodium falciparum [1]) | Ratio IC50 (Plasmodium falciparum [2]) | IC50 (Plasmodium falciparum [3]) | Ratio IC50 (Plasmodium falciparum [4]) | IC50 (Plasmodium falciparum [5]) | IC50 (Plasmodium falciparum [6])
1 | CC(C)NC1CCC(Nc2ccnc3cc(Cl)ccc23)CC1 (centres undefined) | 75.7 nM | 2.42 | 31.3 nM | 3.89 | 66 nM | 19.5 nM
2 | CC(C)N(CCCN(CCCN(C(C)C)C(C)C)c1ccnc2cc(Cl)ccc12)C(C)C | 99.8 nM | 2.26 | 44.1 nM | 2.45 | 104 nM | 42.4 nM
3 | CCN(CC)CCCN(CC)CCNc1ccnc2cc(Cl)ccc12 | 31.2 nM | – | 27.3 nM | – | 52.7 nM | 37.7 nM
4 | CCN(CC)CCCNCCCCNc1ccnc2cc(Cl)ccc12 | 170 nM | 2.34 | 72.5 nM | 1.36 | 189 nM | 139 nM
5 | CCN(CC)CCCNCCCCCCNc1ccnc2cc(Cl)ccc12 | 269 nM | 3.25 | 82.8 nM | 1.67 | 216 nM | 129 nM
6 | CCN(CC)CCCNCCNc1ccnc2cc(Cl)ccc12 | 129 nM | – | 29.2 nM | – | 146 nM | 118 nM
7 | CCN(CC)CCCNCCCNc1ccnc2cc(Cl)ccc12 | 56.3 nM | 2.06 | 27.3 nM | 1.14 | 73.7 nM | 64.8 nM
8 | CC(C)N(CCCCN(CCCCN(C(C)C)C(C)C)c1ccnc2cc(Cl)ccc12)C(C)C | 2550 nM | 1.94 | 1310 nM | 1.47 | 2220 nM | 1510 nM
9 | CCN(CC)CCCCN(CCCCN(CC)CC)c1ccnc2cc(Cl)ccc12 | 882 nM | 1.23 | 716 nM | 2.05 | 1060 nM | 517 nM
10 | CCN(CC)CCCN(CC)CCCCCNc1ccnc2cc(Cl)ccc12 | 43.4 nM | 2.76 | 15.7 nM | 1.21 | 66.8 nM | 55.2 nM
11 | CCN(CC)CCCN(CC)CCCNc1ccnc2cc(Cl)ccc12 | 28.1 nM | 1.33 | 21.2 nM | 1.78 | 49.1 nM | 27.6 nM
12 | CCN(CC)C1CCCC(Nc2ccnc3cc(Cl)ccc23)C1 (centres undefined) | 80 nM | 3.04 | 26.3 nM | 2.78 | 113 nM | 40.6 nM
13 | CCN(CC)CCCN(CC)CCCCNc1ccnc2cc(Cl)ccc12 | 84.6 nM | 3.52 | 24.1 nM | 1.78 | 156 nM | 87.4 nM
14 | CC(C)NC1CCCC(Nc2ccnc3cc(Cl)ccc23)C1 (centres undefined) | 76.1 nM | 2.74 | 27.8 nM | 4.21 | 110 nM | 26.1 nM
15 | CCN(CC)CCCNCCCCCNc1ccnc2cc(Cl)ccc12 | 103 nM | 2.25 | 46 nM | 1.42 | 97.3 nM | 68.7 nM
16 | CCN(CC)CCCN(CC)CCCCCCNc1ccnc2cc(Cl)ccc12 | 274 nM | 4.36 | 62.9 nM | 1.5 | 263 nM | 175 nM
17 | CCN(CC)C1CCC(Nc2ccnc3cc(Cl)ccc23)CC1 (centres undefined) | 51.8 nM | 2.03 | 25.5 nM | 1.8 | 57.6 nM | 32 nM
18 | CCN(CC)CCCN(CCCN(CC)CC)c1ccnc2cc(Cl)ccc12 | 128 nM | 0.68 | 187 nM | 1.92 | 186 nM | 96.6 nM
